# Assay results: ChEMBL document CHEMBL3751780, “Rational design, synthesis and in vitro evaluation of allylidene hydrazinecarboximidamide derivatives as BACE-1 inhibitors” (Bioorg Med Chem Lett, 2016)
# The source made the active and inactive calls. The rule behind the calls is not given here.
# Tests used:
# [1] = Cytotoxicity against human […] cells at 10 uM after 24 hrs by MTT assay; assay type: cell-based
# Beta-secretase 1 [2] = biological target: T1, Beta-secretase 1 (Homo sapiens, UniProt P56817); assay: Inhibition of human BACE1 (1 to 460 residues) using APP-based peptide as substrate at 10 uM incubated for 60 mins by FRET analysis
# T1 sequence (P56817 whole entry, the tested form may be a part): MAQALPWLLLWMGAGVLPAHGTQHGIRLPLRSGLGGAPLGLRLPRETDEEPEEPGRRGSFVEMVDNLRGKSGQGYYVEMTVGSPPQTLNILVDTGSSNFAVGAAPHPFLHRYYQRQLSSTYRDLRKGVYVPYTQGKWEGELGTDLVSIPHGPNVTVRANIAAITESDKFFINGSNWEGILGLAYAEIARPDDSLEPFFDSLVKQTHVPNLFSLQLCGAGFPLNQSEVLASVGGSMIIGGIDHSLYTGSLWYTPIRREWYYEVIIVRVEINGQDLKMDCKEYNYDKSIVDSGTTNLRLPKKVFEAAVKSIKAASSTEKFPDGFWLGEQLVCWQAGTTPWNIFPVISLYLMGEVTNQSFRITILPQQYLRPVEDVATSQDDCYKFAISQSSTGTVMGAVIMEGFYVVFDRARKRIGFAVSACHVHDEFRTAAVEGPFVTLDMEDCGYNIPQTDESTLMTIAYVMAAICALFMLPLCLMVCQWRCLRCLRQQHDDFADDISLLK
# Summary of the method: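 Measured by FRET. Test compounds were screened at one fixed concentration and reported as percent inhibition, given as mean ± SD of triplicate experiments performed independently.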
# Beta-secretase 1 [3] = biological target: T1, Beta-secretase 1; assay: Inhibition of human BACE1 (1 to 460 residues) using APP-based peptide as substrate incubated for 60 mins by FRET analysis
SMILES,Activity [1],inhibition (Beta-secretase 1 [2]),IC50 (Beta-secretase 1 [3]) [µM]
COc1ccc(OC)c(/C=C/C(=N/NC(=N)N)c2cccc(Br)c2)c1,Non-toxic,23.9%,
N=C(N)N/N=C(/C=C/c1ccccc1)c1cccc(O)c1,Non-toxic,,
N=C(N)N/N=C(/C=C/c1ccccc1)c1ccc(Cl)cc1,Non-toxic,18%,
N=C(N)N/N=C(/C=C/c1ccccc1)c1ccc([N+](=O)[O-])cc1,Non-toxic,13.5%,
N=C(N)N/N=C(/C=C/c1ccccc1)c1ccccc1,Non-toxic,10.8%,
CN(C)c1ccc(/C=C/C(=N/NC(=N)N)c2cccc([N+](=O)[O-])c2)cc1,Non-toxic,28%,
COc1ccc(/C=C/C(=N/NC(=N)N)c2ccc([N+](=O)[O-])cc2)cc1OC,Non-toxic,61.2%,
COc1ccc(C(/C=C/c2cccc([N+](=O)[O-])c2)=N\NC(=N)N)cc1,Non-toxic,11%,
N=C(N)N/N=C(/C=C/c1ccccc1)c1cccc([N+](=O)[O-])c1,Non-toxic,23.4%,
N=C(N)N/N=C(/C=C/c1cccc([N+](=O)[O-])c1)c1cccc(Br)c1,Non-toxic,10.8%,
CN(C)c1ccc(/C=C/C(=N/NC(=N)N)c2ccc([N+](=O)[O-])cc2)cc1,Non-toxic,23.9%,
COc1ccc(/C=C/C(=N/NC(=N)N)c2cccc([N+](=O)[O-])c2)cc1OC,Non-toxic,45.8%,
COc1ccc(/C=C/C(=N/NC(=N)N)c2ccc(Cl)cc2)cc1OC,Non-toxic,78.2%,6.42
COc1ccc(/C=C/C(=N/NC(=N)N)c2ccccc2)cc1OC,Non-toxic,42.1%,
N=C(N)N/N=C(/C=C/c1cccc([N+](=O)[O-])c1)c1ccc(Cl)cc1Cl,Non-toxic,5.4%,
COc1ccc(C(/C=C/c2cc(OC)ccc2OC)=N\NC(=N)N)cc1,Non-toxic,10.3%,
COc1ccc(/C=C/C(=N/NC(=N)N)c2cccc(Br)c2)cc1OC,Non-toxic,25.9%,
Cc1ccc(C(/C=C/c2ccc(N(C)C)cc2)=N\NC(=N)N)cc1,Non-toxic,10.8%,
CN(C)c1ccc(/C=C/C(=N/NC(=N)N)c2ccccc2)cc1,Non-toxic,inactive,
N=C(N)N/N=C(/C=C/c1cccc([N+](=O)[O-])c1)c1ccccc1,Non-toxic,47.9%,
COc1ccc(OC)c(/C=C/C(=N/NC(=N)N)c2ccccc2)c1,Non-toxic,32.6%,
N=C(N)N/N=C(/C=C/c1cccc([N+](=O)[O-])c1)c1ccc([N+](=O)[O-])cc1,Non-toxic,62.1%,
COc1ccc(/C=C/C(=N/NC(=N)N)c2ccc(Cl)cc2Cl)cc1OC,Non-toxic,21.8%,
